# Assay results reported in the RNAGym collection of RNA variant scans (doi:10.1038/nmeth.2970).
# B1: NELF-E aptamer (parent)
# chain: CCCAACGACUGCCGAGCGAGAUUACGCUUGAGCGCCCCACUGAGGAUGCCCACGGGCGAUUGGGGCACGG
# Variants of: B1
# Assay: HiTS-RAP
# Settings: with NELF-E (Drosophila)
# Outline: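 Aptamer DNA templates bearing a T7 promoter and a ter site were sequenced on an Illumina GAIIx flowcell. T7 RNA polymerase then transcribed them in situ, and GST-Tus halted transcription over 30 minutes at 37°C. After a 30-minute room-temperature equilibration with NELF-E-mOrange at 0.064 to 1000 nM in HEPES binding buffer, clusters were imaged, using only the first binding curve. Intensities normalised to sequencing intensity were averaged per sequence and fitted with weighted Hill fits to give Kd, retaining only fits whose variance stayed under 1,000,000.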
row,Variant,Kd [nM]
1,C13U C37U,7.46
2,A24G U47A,13
3,U22G G45A,74.7
4,C9G U29A,6.02
5,A5C A8U,8.29
6,U41G G63U,11.8
7,C9U G20U,7.82
8,A5C C6A,7.97
9,C13G C40G,5.72
10,A31G A52U,21.5
11,A4U U29C,5.56
12,C6G U41C,64.8
13,G14U G65U,8.73
14,G14U G65A,6.7
15,G11A G18A,7.8
16,G14U A21U,6.73
17,U23G C50U,12.6
18,G16U G55U,8.69
19,U29G C57U,5.61
20,A4G C25G,5.98
21,G14U C40U,53.4
22,A19G G64A,6.54
23,G7A C9G,5.55
24,G11U C57U,6.12

row,Variant,Kd [nM]
1,A8U U41C,85.6
2,U10G G65A,4.82
3,C9G G11U,6
4,A8G A52G,4.33
5,A8U G16A,6.74
6,A8U G16U,7.54
7,U23G A43G,25.1
8,U10G C36G,6.55
9,G11U A43G,45.8
10,G7U U47A,12.9
11,U29G G63A,11.4
12,A4G U10G,5.09
13,G20U U22G,6.52
14,A19U U29G,5.71
15,U41G G56U,5.56
16,C6G A39C,24
17,C9U A24G,5.62
18,A4G C33A,5.4
19,A8G C53U,4.94
20,A39G C57U,9.77
21,C3A,5.8
22,U10C A24G,5.38
23,A39U U41G,30.7
24,C1U,4.73

row,Variant,Kd [nM]
1,G7U A31U,5.33
2,G14U,5.68
3,U22G U41A,81.8
4,U10G G56U,5.31
5,A4G C36G,10.4
6,A8G C49U,16.8
7,A4G A31U,6.57
8,U23G G58U,15.1
9,U22G C25G,5.5
10,G7U C37G,11.1
11,C13G G18U,6.2
12,U10C G16U,5.14
13,U23G G34A,7.56
14,U23G G34U,5.63
15,A31G U41G,6.51
16,A4G C12G,5.9
17,A8U U61C,71.4
18,G16U G26U,7.33
19,U10G A31C,6.21
20,G7A C12G,6.93
21,U29G C50U,15.4
22,U10C U61A,33.1
23,C6A U22G,7.16
24,U22G C53U,4.04

row,Variant,Kd [nM]
1,C6U G14A,7.01
2,U22G G63C,39.6
3,U23G G30U,7.41
4,U23G G64C,6.24
5,G7U G30A,6.35
6,A24G A67G,6.13
7,U22G G48A,9.21
8,A21G U29G,5.79
9,G65U A67U,8.45
10,C6G G30U,6.84
11,A5C C13G,6.73
12,G11U G63U,8.25
13,U10G G26A,4.15
14,C6G U23G,4.81
15,U10A A24G,5.63
16,A4G G44A,54.3
17,A52U U61A,90.9
18,A5G U41G,6.23
19,U10G G55U,6.13
20,C25G U29G,6.18
21,A5U A59G,81.5
22,G26U U29G,7.41
23,U23G C57U,5.72
24,G7A A8C,5.87

row,Variant,Kd [nM]
1,C6A A24G,7.36
2,C6G G62A,21.9
3,U22G G56A,8.77
4,C13U A24G,5.12
5,G18U U22G,6.85
6,C6G A8G,5.5
7,C6G A8C,6.37
8,A15G,4.77
9,G55A,7.36
10,G55C,7.14
11,A67C,4.99
12,U41G G64U,5.28
13,C13G G42U,5.35
14,U10G G16A,5.62
15,U22G A39U,29.7
16,C13U C57U,4.06
17,A4U G11U,6.41
18,G7U C33G,5.51
19,C6G C13G,5.09
20,A5G A59U,113
21,A5G G64A,8.07
22,C9G C13U,5.15
23,G7U C9G,6.28
24,C13G G63U,7.98

row,Variant,Kd [nM]
1,C13G G63A,20.2
2,A5G C9G,5.97
3,A24G A43G,27.9
4,C12U C13U,3.39
5,G14U G56U,7.18
6,A5G G16A,6.56
7,A8G C17U,4.94
8,G63C,33.8
9,U10G A67U,6.91
10,C12G A67U,7.12
11,G44A,42.3
12,A5C G7U,7.5
13,U29G G34A,7.56
14,A24G U28A,3.42
15,U22A A24G,7.66
16,A8G C36U,6.33
17,C6G C35G,7.18
18,A24G G32A,5.64
19,U29A A39U,20.9
20,U22G G42A,49.8
21,C13G U22C,4.85
22,A5U A43G,15.1
23,A4U U28A,5.47
24,C9G G18A,6.15

row,Variant,Kd [nM]
1,G11U A67G,6.41
2,A8G G11A,6.3
3,U22G A43G,22.8
4,A4G G26U,7.06
5,A4G G26A,4.55
6,U10G C27G,4.93
7,G11U C27U,4.86
8,C12G C57U,6.51
9,C9G G64C,5.75
10,A8U G65U,8.03
11,U60G,5.2
12,U10G G32U,5.18
13,U29G C37G,8.38
14,U10A U61A,26
15,U22G C66U,5.67
16,C6G C9G,5.38
17,C9G G48A,8.11
18,G14A U23G,5.88
19,U10G C17A,5.07
20,C25G U41G,6.42
21,C9G G45A,35.6
22,A4U U22C,5.97
23,G7U G54A,15.7
